HCV NS3 hel inh = blocks Hepatitis C virus NS3 helicase unwinding | NS3 helicase DNA unwinding, Cy5 molecular beacon fluorescence | inhibition, % at 10.9 µM | actives 0.56% (n = 290,000);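 active = inhibition above the mean of all tested compounds plus 3 SD, set per campaign, cut at about 35% in these data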
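Control set: DMSO versus 110 µM thioflavine S; Material: NS3 helicase fragment of HCV; Measured by: Cy5 fluorescence at 0 and 60 min, beacon hairpin quenching; Read-out basis: percent inhibition from t60/t0 fluorescence ratio; Times: reaction time 60 min, 25 °C; Repeats: single replicate; Compound dosing: single dose, 10.9 µM nominal final, DMSO 0.8% final.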
DNMT1 inh = DNMT1 (human) enzyme inhibition; P26358; DNMT1 molecular beacon, Hinp1I cleavage, fluorescence; inhibition (reported as % activation of signal), % at 10 µM; actives 0.83% (n = 360,000); AID 588458
CASP6 VEID inh = inhibitors of human caspase-6; actives 0.53% (n = 350,000); purified caspase-6, Z-VEID-R110 cleavage fluorescence; inhibition, % at 12.5 µM;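 active = mean inhibition across replicates at least about 35%, with every replicate also reaching that limit, limit read from the data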
Target sequence (P55212 24-179 limits assumed): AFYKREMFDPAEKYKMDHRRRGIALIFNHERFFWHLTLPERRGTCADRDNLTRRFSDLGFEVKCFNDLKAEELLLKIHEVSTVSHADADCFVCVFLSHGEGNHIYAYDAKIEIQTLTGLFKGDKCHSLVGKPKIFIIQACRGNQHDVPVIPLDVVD
Target sequence (P55212 194-293 limits assumed): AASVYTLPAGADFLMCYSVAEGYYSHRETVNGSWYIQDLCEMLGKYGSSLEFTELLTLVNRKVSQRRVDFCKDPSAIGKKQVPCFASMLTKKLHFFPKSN
NSD2 HMT inh = NSD2 (human) methyltransferase inhibition; O96028; NSD2 peptide methylation, AlphaScreen, 120 min; inhibition, % at 12.5 µM; actives 0.54% (n = 310,000); AID 743445
DNMT1 interf DR = beacon fluorescence artifact, dose response counter-screen. shares compounds with DNMT1 inh. molecular beacon fluorescence, spectral interference counter-screen. IC50, µM. 200 tested, under 10 active. AID 602382; call rule not given here
DNMT1 confirm = DNMT1 inhibition confirmation, single concentration | shares compounds with DNMT1 inh | DNMT1 molecular beacon HinP1I cleavage, fluorescence | inhibition, % at 10 µM | actives 8% (n = 2,300) | AID 602385;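 active = average inhibition of at least 30% in the single-concentration confirmation test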
DNMT1 interf = counter-screen for DNMT1 inhibitors: spectral interference; shares compounds with DNMT1 inh; DNMT1 molecular beacon spectral interference counterscreen, fluorescence 485/520; activation (fluorescence interference), % at 10 µM; actives 1% (n = 2,300); AID 602387;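 active = activation of at least 30% at 10 µM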;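 also: DNMT1 catalytic domain with a HinP1I cleavage step and a FAM/dabcyl DNA beacon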
Numbers stand for hits; n = inactive; x = not tested or not shown; ! = a repeat was not active. Most compounds without a hit are left out; they make up all but 1.5% or so of the library. Rule as the data show it, unless noted: active = inhibition above about 50%; inactive = the rest.

SMILES	HCV NS3 hel inh	DNMT1 inh	CASP6 VEID inh	NSD2 HMT inh	DNMT1 confirm	DNMT1 interf	others
Cc1cccc(OCC(=O)Nc2cccc(-c3nnc(-c4ccccc4)o3)c2)c1C	n	57	x	n	n	n
O=C(C[C@H]1C[C@@H]2c3cc(NC(=O)Nc4ccccc4F)ccc3O[C@@H]2[C@@H](CO)O1)NCc1cc(F)ccc1F	x	x	n	x	x	x
C=C(C)C(=O)Nc1cccc(C2=NOC3(C2)C[C@@H](C(N)=O)N(C(=O)C2(C)CC2)C3)c1 (stereo partly drawn)	x	106	x	x	103	n	DNMT1 interf DR=n
COC(=O)[C@H]1[C@H](CO)[C@H]2Cn3c(ccc(-c4cccc(F)c4)c3=O)[C@H]2N1S(C)(=O)=O	x	x	n	x	x	x
N#C/C(=C/c1ccc(-c2cccc([N+](=O)[O-])c2)o1)C(=O)Nc1nc(-c2cccs2)cs1	x	n	n	n	x	x
C/C(CC(=O)NCCCN1CCOCC1)=N\NC(=O)COc1ccc(C)cc1	n	n	n	n	x	x
S=c1[nH]nc(-c2ccncc2)n1/N=C/C=C/c1ccco1	n	63	51	n	n	n
O=C(Nc1ccc(N2CCCC2)cc1)c1ccc(Br)o1	n	81	x	x	n	n
Cc1cc(=O)c(C(=O)Nc2cccc(N3CCCC3=O)c2)nn1-c1ccccc1F	x	85	n	x	n	n
COc1ccc(S(=O)(=O)N[C@@H]2CC[C@@H](CC(=O)O)O[C@@H]2CO)cc1	x	x	n	x	x	x
COc1ccc(NC(=O)N[C@@H]2CC[C@@H](CCNC(=O)c3cc(Cl)cc(Cl)c3)O[C@@H]2CO)cc1	x	x	n	x	x	x
COc1ccc2c3c(n(C)c2c1)[C@@H](CO)N(Cc1cccc(Cl)c1)CC31CN(C(=O)C2CC2)C1	x	x	n	x	x	x
CC(C)Cn1c(N)c(C(=O)NCC2CCCO2)c2nc3ccccc3nc21 (stereo not drawn)	n	74	x	n	n	n
CC12CCC3c4ccc(O)c([N+](=O)[O-])c4CCC3C1CCC2=O (stereo not drawn)	x	78	n	n	n	n
Cc1ccc(S(=O)(=O)N[C@@H]2CC[C@@H](CC(=O)NCCCN(C)C)O[C@H]2CO)cc1	x	x	n	x	x	x
Cc1ccc(C2C(C#N)=C(N)N(N(C)C)C3=C2C(=O)CCC3)cc1 (stereo not drawn)	n	79	x	n	n	n
C/C(=N\NC(=O)c1cc(O)cc(O)c1)c1ccc(NC(=O)Cc2ccccc2)cc1	n	85	71	x	51	n	DNMT1 interf DR=n
COc1ccc(OC)c2c1C(=O)c1ccccc1C2=O	n	x	x	n	x	x
COc1ccc(S(=O)(=O)N[C@H]2CC[C@H](CC(=O)N3CCc4ccccc4C3)O[C@@H]2CO)cc1	x	x	n	x	x	x
Cc1cccc(-c2n[nH]c(=S)n2/N=C/C=C/c2ccco2)c1	n	66	n	n	n	n
COc1cc(/C=C(/C#N)c2nc3ccccc3[nH]2)ccc1OCC(=O)Nc1ccccc1C(C)C	n	n	x	n	x	x
CC1=C(C(=O)Nc2ccccc2)C(c2ccc(C)o2)n2c(s/c(=C/c3ccccc3)c2=O)=N1 (stereo not drawn)	n	84	x	n	n	n
C[C@H](CO)N1C[C@H](C)[C@H](CN(C)S(=O)(=O)c2cccs2)Oc2c(NS(=O)(=O)c3ccccc3)cccc2C1=O	x	x	n	x	x	x
CCCCN1C(=O)/C(=C2\SC(N3CCCCC3)=NC2=O)c2ccccc21	n	n	x	n	x	x
CC(C)(C)OC(=O)NCc1ccc(NC(=O)c2nc[nH]c2C(=O)NCCCNC(=O)c2[nH]cnc2C(=O)Nc2ccc(CNC(=O)OC(C)(C)C)cc2)cc1	x	60	x	x	n	n
SMILES	HCV NS3 hel inh	DNMT1 inh	CASP6 VEID inh	NSD2 HMT inh	DNMT1 confirm	DNMT1 interf	others
CCOC(=O)C(C)N1C(=O)S/C(=C\c2ccc(-c3ccccc3C(=O)O)o2)C1=O (stereo not drawn)	n	100	60	n	45	n	DNMT1 interf DR=n
O=C(NC1CCCC1)c1cc(-c2ccccc2Cl)on1	n	n	n	n	x	x
CCC(=O)N1CC[C@H]2[C@H](CO)Nc3ccc(-c4ccc(F)cc4)cc3[C@H]21	x	x	n	x	x	x
CCC1CCc2sc(C(=O)NNC(=O)c3ccncc3)cc2C1 (stereo not drawn)	x	88	59	n	n	n
C[C@@H]1CN([C@@H](C)CO)C(=O)c2ccccc2-c2ccccc2CO[C@@H]1CN(C)C(=O)c1ccccc1	x	x	n	x	x	x
Cc1ccc(CNC(=O)c2nnn(CC(=O)Nc3cc(C)cc(C)c3)c2N)cc1	n	56	n	n	n	n
C=C(C)C(=O)Nc1cccc(C2=NOC3(C2)C[C@@H](C(N)=O)N(C(=O)/C=C/CC)C3)c1 (stereo partly drawn)	x	109	44	x	42	n	DNMT1 interf DR=n
COc1ccc2nc3ccccc3nc2c1NC(=O)c1ccc(Cl)cc1Cl	n	57	x	n	n	37
O=C(O)c1cc([N+](=O)[O-])ccc1-c1ccc([N+](=O)[O-])cc1C(=O)O	x	61	n	n	n	n
Cc1cc(=O)oc(C)c1C(=O)NNC(=O)C1(C)CC1Br (stereo not drawn)	n	n	n	n	x	x
Cc1cccc(S(=O)(=O)N2C[C@H](O)COC[C@H]3O[C@H](CC(=O)Nc4ccccc4)CC[C@@H]32)c1	x	x	n	x	x	x
CN(C)c1ccc2c(c1)[C@@H]1C[C@@H](CC(=O)NCc3ccc4c(c3)OCO4)O[C@H](CO)[C@@H]1O2	x	x	n	x	x	x
CCOC(=O)c1c(-c2ccc(Br)cc2)csc1/N=C/C1C(=O)CC(C)(C)CC1=O	x	x	x	n	x	x
N#C/C(=C\c1ccc(-c2ccc([N+](=O)[O-])cc2)o1)C(=O)Nc1nc(-c2cccs2)cs1	n	95	n	x	n	n
CCCC(=O)Nc1ccc(Cl)c(NC(=O)c2ccc([N+](=O)[O-])cc2Cl)c1	n	n	x	n	x	x
O=C(COC(=O)C1CC1)Nc1ncc(Cl)cc1Cl	x	n	n	n	x	x
COC(=O)c1ccccc1NC(=O)c1cc(-c2cccs2)on1	n	56	n	n	n	n
O=C1c2oc3ccc(Cl)cc3c(=O)c2C(c2cccc(Br)c2)N1CCO (stereo not drawn)	n	61	x	n	n	n
Cn1cc(CN2C[C@H]3CC[C@H]2C3)c(-c2ccccc2F)n1	n	58	n	n	n	n
C[C@H](CO)N1C[C@H](C)[C@@H](CN(C)S(=O)(=O)c2cn(C)cn2)Oc2ncc(C3=CCCC3)cc2C1=O	x	x	n	x	x	x
C[C@H](CO)N1C[C@H](C)[C@@H](CN(C)Cc2ccc(C(=O)O)cc2)Oc2ccc(NC(=O)C3CC3)cc2CC1=O	x	x	n	x	x	x
CCC(CC)C(=O)N(C)c1c(C)nc2c(OCc3ccccc3C)cccn12	x	68	n	n	n	n
O=C1c2ccccc2-c2c1c1ccccc1c(=O)n2-c1ccccc1	x	n	n	n	n	n
COc1ccc(/C=C2/C(=O)N(c3nc4ccccc4s3)N=C2CSc2ccc(Cl)cc2)cc1	n	65	n	n	54	n	DNMT1 interf DR=n
C=C(C)C(=O)Nc1cccc(C2=NOC3(C2)C[C@H](C(N)=O)N(C(=O)COc2ccc(Cl)cc2)C3)c1 (stereo partly drawn)	x	98	51	x	64	n	DNMT1 interf DR=n

Assay outcomes: PubChem BioAssay, several laboratories
